Experiments:
[1] = target: Translocator protein (Mus musculus) (UniProt P50637); assay: Inhibition of TSPO in mouse HT22 cells assessed as protection against amyloid beta (1 to 42)-induced mitochondrial membrane potential loss by measuring recovery of mitochondrial membrane potential at 5 uM preincubated for 10 mins followed by amyloid beta (1 to 42) addition measured every 1 hr for 3 hrs by JC1 staining based fluorescence assay relative to control; type: cell-based; design: scale not given: the % may be the effect or the level left; settings: HT-22
Sequence of Translocator protein (Mus musculus) (P50637 whole entry, looked up): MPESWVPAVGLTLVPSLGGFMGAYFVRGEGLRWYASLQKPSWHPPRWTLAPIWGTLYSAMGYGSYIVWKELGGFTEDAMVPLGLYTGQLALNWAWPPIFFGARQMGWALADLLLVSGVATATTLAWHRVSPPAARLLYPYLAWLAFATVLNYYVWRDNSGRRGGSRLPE
Procedure, shortened: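 HT22 cells at 30,000 per well were loaded with 7.5 µM JC-1 in phenol red-free Opti-MEM for 1 h 15 min at 37 °C, then washed. Cells were treated with compound (5 µM) and Aβ1-42 (5 µM); vehicle wells received DMSO. Green (485/535) and red (560/595) fluorescence were read hourly for 3 h. Recovery was normalised between Aβ-damaged (0%) and normal (100%) ratio.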

[2] = Cytotoxicity against mouse HT22 cells assessed as cell viability at 5 uM after 24 hrs by MTT assay relative to control; type: toxicity, HT-22; settings: read-out: Activity
Procedure, shortened: (§1)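 MTT was added for 2 h, then solubilising solution (10% Triton X-100 in isopropanol with 0.1 M HCl) for 2 h more. Absorbance read at 560 nm; % inhibition normalised to vehicle, and viability taken from compound-only wells.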

[3] = target: Translocator protein (Mus musculus) (UniProt P50637); assay: Inhibition of TSPO in mouse HT22 cells assessed as protection against amyloid beta (1 to 42)-induced mitochondrial membrane potential loss by measuring recovery of ATP production at 5 uM preincubated for 10 mins followed by amyloid beta (1 to 42) addition measured after 7 hrs by luciferase reporter gene assay relative to control; type: cell-based; design: scale not given: the % may be the effect or the level left; settings: HT-22
Procedure, shortened: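 HT22 cells at 7000 per well were given compound (5 µM) for 10 min at 37 °C, then Aβ1-42 (5 µM) or DMSO vehicle, and incubated 7 h. Cells were washed, lysed in 1% Triton X-100, and protein-equalised by BCA. ATP was measured by luciferin/luciferase luminescence and normalised to vehicle.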

[4] = target: Translocator protein (Homo sapiens, UniProt P30536); assay: Inhibition of TSPO (unknown origin)
Sequence of Translocator protein (P30536 whole entry): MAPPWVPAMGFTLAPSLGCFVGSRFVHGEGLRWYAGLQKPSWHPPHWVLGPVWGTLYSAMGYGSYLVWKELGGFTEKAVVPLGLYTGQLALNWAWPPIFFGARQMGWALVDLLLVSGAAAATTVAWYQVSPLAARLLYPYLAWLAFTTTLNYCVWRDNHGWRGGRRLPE
Procedure, shortened: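 Membranes from male Sprague-Dawley rat cerebral cortex were homogenised and washed in Tris-HCl (30 mM, pH 7.4), then washed in Tris-citrate (50 mM, pH 7.1). Bound and free ligand were separated by filtration through GF/C filters and counted by scintillation. Percent displacement gave the IC50, and Ki was calculated as IC50/(1+[L]/Kd).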

[5] = target: Translocator protein (Mus musculus) (UniProt P50637); assay: Inhibition of TSPO in mouse HT22 cells assessed as inhibition of amyloid beta (1 to 42)-induced toxicity at 5 uM after 24 hrs by MTT assay relative to control; type: cell-based; settings: HT-22
Procedure, shortened: as §1, with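 “HT22 cells at 5000 per well were treated with compound (5 µM), with or without Aβ1-42 (5 µM), for 24 h at 37 °C. MTT” for “MTT”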

[6] = target: Translocator protein (Mus musculus) (UniProt P50637); assay: Inhibition of TSPO in mouse HT22 cells assessed as inhibition of amyloid beta (1 to 42)-induced ROS generation at 5 uM after 6 hrs by DCFDA staining based fluorescence assay relative to control; type: cell-based; settings: HT-22
[7] = target: CYP2D6 (Homo sapiens, UniProt P10635); assay: Inhibition of recombinant human CYP2D6 expressed in baculosomes coexpressing rabbit NADPH-P450 reudctase assessed as residual activity at 10 uM preincubated for 5 mins followed by substrate and NADP+ addition measured after 20 mins by fluorescence assay relative to control; type: ADME; settings: read-out: Activity
Sequence of CYP2D6 (P10635 whole entry): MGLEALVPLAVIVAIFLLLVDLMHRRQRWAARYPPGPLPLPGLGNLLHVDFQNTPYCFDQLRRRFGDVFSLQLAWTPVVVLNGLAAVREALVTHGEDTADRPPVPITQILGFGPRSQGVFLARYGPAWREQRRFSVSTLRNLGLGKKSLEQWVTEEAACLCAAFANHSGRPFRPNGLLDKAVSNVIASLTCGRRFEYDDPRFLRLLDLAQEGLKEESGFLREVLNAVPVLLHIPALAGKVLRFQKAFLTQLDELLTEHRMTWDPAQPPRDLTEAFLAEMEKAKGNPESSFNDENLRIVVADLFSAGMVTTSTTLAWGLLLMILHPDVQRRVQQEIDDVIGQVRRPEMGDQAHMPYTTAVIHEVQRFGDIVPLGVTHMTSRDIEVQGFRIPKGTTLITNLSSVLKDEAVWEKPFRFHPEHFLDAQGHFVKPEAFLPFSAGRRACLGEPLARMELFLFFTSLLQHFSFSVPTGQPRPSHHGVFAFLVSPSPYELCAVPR
Procedure, shortened: (§2)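 Vivid CYP450 kit: recombinant human CYP isozyme in Baculosomes with rabbit NADPH-P450 reductase, plus regeneration system (3.3 mM glucose-6-phosphate, 0.3 U/mL G6PDH in 100 mM potassium phosphate, pH 8.0). Mixture preincubated with sample for 5 min at 37 °C. Vivid substrate and 0.1 mM NADP+ were then added, and remaining activity read by fluorescence after 20 min.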

[8] = target: CYP2C9 (Homo sapiens, UniProt P11712); assay: Inhibition of recombinant human CYP2C9 expressed in baculosomes coexpressing rabbit NADPH-P450 reudctase assessed as residual activity at 10 uM preincubated for 5 mins followed by substrate and NADP+ addition measured after 20 mins by fluorescence assay relative to control; type: ADME; settings: read-out: Activity; procedure, shortened: as §2
Sequence of CYP2C9 (P11712 whole entry): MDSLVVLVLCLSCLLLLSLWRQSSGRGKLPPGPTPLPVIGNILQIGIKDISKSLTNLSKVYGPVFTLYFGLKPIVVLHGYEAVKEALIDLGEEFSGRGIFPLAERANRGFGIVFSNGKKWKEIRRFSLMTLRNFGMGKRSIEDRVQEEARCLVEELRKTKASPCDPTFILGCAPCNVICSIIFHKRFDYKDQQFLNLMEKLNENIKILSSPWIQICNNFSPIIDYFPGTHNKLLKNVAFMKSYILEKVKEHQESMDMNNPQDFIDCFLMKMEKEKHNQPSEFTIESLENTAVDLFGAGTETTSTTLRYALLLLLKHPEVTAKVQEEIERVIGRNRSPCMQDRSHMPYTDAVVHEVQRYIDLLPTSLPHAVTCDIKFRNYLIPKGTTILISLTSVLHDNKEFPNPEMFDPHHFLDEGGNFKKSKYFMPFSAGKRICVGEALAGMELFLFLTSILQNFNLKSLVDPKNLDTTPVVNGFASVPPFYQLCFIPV

[9] = target: CYP2C19 (Homo sapiens, UniProt P33261); assay: Inhibition of recombinant human CYP2C19 expressed in baculosomes coexpressing rabbit NADPH-P450 reudctase assessed as residual activity at 10 uM preincubated for 5 mins followed by substrate and NADP+ addition measured after 20 mins by fluorescence assay relative to control; type: ADME; settings: read-out: Activity; procedure, shortened: as §2
Sequence of CYP2C19 (P33261 whole entry): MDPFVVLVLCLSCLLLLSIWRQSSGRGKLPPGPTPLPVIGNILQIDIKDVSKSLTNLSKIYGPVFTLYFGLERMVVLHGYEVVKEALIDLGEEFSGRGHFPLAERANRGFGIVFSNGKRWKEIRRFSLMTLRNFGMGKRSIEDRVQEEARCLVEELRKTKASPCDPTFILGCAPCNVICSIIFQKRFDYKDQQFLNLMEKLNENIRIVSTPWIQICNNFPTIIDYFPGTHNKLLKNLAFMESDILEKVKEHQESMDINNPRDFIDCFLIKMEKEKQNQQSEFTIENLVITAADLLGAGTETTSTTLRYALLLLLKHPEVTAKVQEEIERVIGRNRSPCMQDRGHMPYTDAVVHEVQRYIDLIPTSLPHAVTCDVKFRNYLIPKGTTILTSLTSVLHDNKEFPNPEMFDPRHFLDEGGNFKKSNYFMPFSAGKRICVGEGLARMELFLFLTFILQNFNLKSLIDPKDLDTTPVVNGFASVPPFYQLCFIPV

[10] = target: T1, CYP1A2 (Homo sapiens, UniProt P05177); assay: Inhibition of recombinant human CYP1A2 expressed in baculosomes coexpressing rabbit NADPH-P450 reudctase assessed as residual activity at 10 uM preincubated for 5 mins followed by substrate and NADP+ addition measured after 20 mins by fluorescence assay relative to control; type: ADME; settings: read-out: Activity; procedure, shortened: as §2
T1 sequence (P05177 whole entry): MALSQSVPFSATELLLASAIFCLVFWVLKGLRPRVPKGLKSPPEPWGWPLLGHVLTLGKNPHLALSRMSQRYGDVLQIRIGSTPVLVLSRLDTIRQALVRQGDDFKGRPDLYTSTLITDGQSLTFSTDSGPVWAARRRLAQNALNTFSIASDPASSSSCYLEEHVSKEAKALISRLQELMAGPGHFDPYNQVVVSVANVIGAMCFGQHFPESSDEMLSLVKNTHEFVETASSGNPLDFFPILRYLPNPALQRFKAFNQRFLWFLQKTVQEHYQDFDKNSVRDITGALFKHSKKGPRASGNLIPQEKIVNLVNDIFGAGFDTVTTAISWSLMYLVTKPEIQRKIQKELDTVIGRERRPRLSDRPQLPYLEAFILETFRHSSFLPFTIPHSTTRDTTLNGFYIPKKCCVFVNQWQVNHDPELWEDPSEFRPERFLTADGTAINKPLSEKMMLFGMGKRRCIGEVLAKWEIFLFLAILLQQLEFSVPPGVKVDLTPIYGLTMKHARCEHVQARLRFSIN

[11] = target: Voltage-gated inwardly rectifying potassium channel KCNH2 (Homo sapiens, UniProt Q12809); assay: Inhibition of human ERG expressed in CHOK1 cells by automated patch clamp method; type: cell-based, CHO-K1
Sequence of Voltage-gated inwardly rectifying potassium channel KCNH2 (Q12809 whole entry): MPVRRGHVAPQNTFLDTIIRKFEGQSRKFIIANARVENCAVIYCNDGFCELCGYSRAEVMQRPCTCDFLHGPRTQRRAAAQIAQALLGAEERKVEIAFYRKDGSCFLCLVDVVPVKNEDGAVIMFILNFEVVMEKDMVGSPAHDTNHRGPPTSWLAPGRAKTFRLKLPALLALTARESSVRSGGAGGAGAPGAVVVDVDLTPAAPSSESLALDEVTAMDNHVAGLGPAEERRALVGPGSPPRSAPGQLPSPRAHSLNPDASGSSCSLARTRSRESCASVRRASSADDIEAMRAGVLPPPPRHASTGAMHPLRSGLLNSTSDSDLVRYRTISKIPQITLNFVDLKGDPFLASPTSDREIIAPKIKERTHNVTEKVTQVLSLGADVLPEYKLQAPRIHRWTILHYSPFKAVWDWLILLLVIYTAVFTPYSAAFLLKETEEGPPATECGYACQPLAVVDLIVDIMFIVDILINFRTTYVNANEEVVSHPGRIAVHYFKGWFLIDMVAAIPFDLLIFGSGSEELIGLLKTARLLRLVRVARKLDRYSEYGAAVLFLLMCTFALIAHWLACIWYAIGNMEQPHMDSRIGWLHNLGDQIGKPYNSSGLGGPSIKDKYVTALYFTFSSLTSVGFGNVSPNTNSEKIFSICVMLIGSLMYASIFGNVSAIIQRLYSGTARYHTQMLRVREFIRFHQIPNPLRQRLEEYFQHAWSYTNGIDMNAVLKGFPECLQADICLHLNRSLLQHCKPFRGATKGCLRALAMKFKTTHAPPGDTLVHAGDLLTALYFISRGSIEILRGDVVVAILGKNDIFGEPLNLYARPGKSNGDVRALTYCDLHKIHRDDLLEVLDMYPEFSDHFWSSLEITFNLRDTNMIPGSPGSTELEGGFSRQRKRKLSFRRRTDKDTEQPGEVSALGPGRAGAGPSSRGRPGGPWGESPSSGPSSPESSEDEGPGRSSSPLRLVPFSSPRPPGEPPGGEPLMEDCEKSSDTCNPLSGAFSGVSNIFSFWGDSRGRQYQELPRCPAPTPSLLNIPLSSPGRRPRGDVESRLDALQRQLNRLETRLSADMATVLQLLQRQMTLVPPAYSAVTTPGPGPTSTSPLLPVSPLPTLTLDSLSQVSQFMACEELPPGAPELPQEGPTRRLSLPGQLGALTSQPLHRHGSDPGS

[12] = target: CYP3A4 (Homo sapiens, UniProt P08684); assay: Inhibition of recombinant human CYP3A4 expressed in baculosomes coexpressing rabbit NADPH-P450 reudctase assessed as residual activity at 10 uM preincubated for 5 mins followed by substrate and NADP+ addition measured after 20 mins by fluorescence assay relative to control; type: ADME; settings: read-out: Activity; procedure, shortened: as §2
Sequence of CYP3A4 (P08684 whole entry): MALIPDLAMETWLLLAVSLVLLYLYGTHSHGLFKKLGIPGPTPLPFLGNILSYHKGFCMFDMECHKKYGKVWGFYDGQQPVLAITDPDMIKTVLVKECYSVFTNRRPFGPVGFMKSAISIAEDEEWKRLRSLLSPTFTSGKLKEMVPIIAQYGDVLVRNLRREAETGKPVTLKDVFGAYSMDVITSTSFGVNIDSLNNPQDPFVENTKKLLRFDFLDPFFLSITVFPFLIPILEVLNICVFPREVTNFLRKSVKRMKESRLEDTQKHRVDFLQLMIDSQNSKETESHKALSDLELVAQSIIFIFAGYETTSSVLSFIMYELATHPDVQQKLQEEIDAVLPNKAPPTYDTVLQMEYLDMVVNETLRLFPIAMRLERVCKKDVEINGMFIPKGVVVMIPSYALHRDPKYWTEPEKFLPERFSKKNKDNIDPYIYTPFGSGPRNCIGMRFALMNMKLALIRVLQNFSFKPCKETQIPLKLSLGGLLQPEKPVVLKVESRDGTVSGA

[13] = tested on: Mus musculus; assay: Cognition enhancing effect in ICR mouse model of acute Alzheimer's disease assessed as reversal of amyloid beta (1 to 42)-induced cognitive deficit by measuring spatial working memory at 30 mg/kg, ip daily for 6 days measured on day 7 by Y maze spontaneous alteration test relative to control; type: functional
Procedure, shortened: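 Male ICR mice (6 weeks, 30–33 g) received Aβ1-42 500 pmol ICV in 10% DMSO/PBS. Compound in 20% cyclodextrin was given at 30 mg/kg daily for 6 days (n = 7 per group). One day later, each mouse explored a three-arm Y-maze for 8 min, and the sequence of arm entries was used to calculate % spontaneous alternation.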

Row | Structure (SMILES) | Activity [1] [%] | viability at 24 h, 5 µM [2] [%] | Activity [3] [%] | inhibition [5] [%] | inhibition [6] [%] | other results
1 | O=C(NCCCN1CCOCC1)c1ccc(Cn2c(Cc3c(Cl)cccc3Cl)nc3ccccc32)cc1 | 76 | 98 | 1 |  |  | 
2 | COc1ccc(OC)c(CN(C(C)=O)c2ccc(F)cc2Oc2ccccc2)c1 |  |  |  |  |  | IC50 [4]: 1.6 nM
3 | COc1ccc(OC)c(Cc2nc3ccccc3n2CC(=O)Nc2cc(Cl)cc(Cl)c2)c1 | 68 | 81 to 82 | 94 | 12 | 0 | 
4 | CCN1CCCC1CNC(=O)c1ccc(Cn2c(Cc3c(Cl)cccc3Cl)nc3ccccc32)cc1 (stereo not drawn) | 90 | 62 to 122 | 51 | 6 | 24 | activity at 20 min, 10 µM [7]: 82.4%; activity at 20 min, 10 µM [8]: 50.6%; activity at 20 min, 10 µM [9]: 31.4%; activity at 20 min, 10 µM [10]: 63%; IC50 [11]: 1570 nM; activity at 20 min, 10 µM [12]: 130%
5 | Cc1ccc(C(C)C)cc1NC(=O)Cn1c(-c2ccccc2)nc2ccccc21 | 63 | 67 | 19 |  |  | 
6 | O=C(NCCCN1CCCC1)c1ccc(Cn2c(Cc3c(Cl)cccc3Cl)nc3ccccc32)cc1 | 79 | 100 to 101 | 31 | 12 | 15 | 
7 | COc1ccc(OC)c(Cc2nc3ccccc3n2CC(=O)Nc2cc(C(C)C)ccc2C)c1 | 81 | 96 | 0 |  |  | 
8 | NC(=O)CN1CCCC1=O | 60 | 88 to 132 | 127 | 29 | 129 | Activity [13]: 32%
9 | Cc1ccc(C(C)C)cc1NC(=O)Cn1c(-c2cc(Cl)ccc2Cl)nc2cc(Cl)ccc21 | 60 | 78 | 3 |  |  | 
10 | CC(=O)N(Cc1ccccc1OC(C)C)c1ccc(Cl)cc1Oc1ccccc1 |  |  |  |  |  | IC50 [4]: 0.92 nM
11 | Cc1ccc(C(C)C)cc1NC(=O)Cc1nc2ccccc2n1Cc1ccc(C(=O)NCCCN(C)C)cc1 | 68 | 97 | 14 |  |  | 
12 | CN(C)CCCNC(=O)c1ccc(Cn2c(Cc3c(Cl)cccc3Cl)nc3ccccc32)cc1 | 82 | 93 to 111 | 85 | 7 | 9 | activity at 20 min, 10 µM [7]: 120%; Activity [13]: 62%; activity at 20 min, 10 µM [8]: 53.9%; activity at 20 min, 10 µM [9]: 72.9%; activity at 20 min, 10 µM [10]: 66.1%; activity at 20 min, 10 µM [12]: 206%
13 | CN1CCC(NC(=O)c2ccc(Cn3c(Cc4c(Cl)cccc4Cl)nc4ccccc43)cc2)CC1 | 81 | 94 | 8 |  |  | 
14 | Cc1cccc(C(C)(C)C)c1NC(=O)Cn1c(-c2ccccc2)nc2ccccc21 | 65 | 65 to 95 | 55 | 16 | 0 | 
15 | O=C(NCCN1CCCCC1)c1ccc(Cn2c(Cc3c(Cl)cccc3Cl)nc3ccccc32)cc1 | 89 | 87 | 4 |  |  | 
16 | CCCCCCN(CCCCCC)C(=O)Cc1c(-c2ccc(F)cc2)[nH]c2ccccc12 |  |  |  |  |  | Ki [4]: 3.25 nM
17 | CCCN(CCC)C(=O)Cn1c(SCc2ccc(F)cc2)nc2ccccc21 | 57 |  | 20 |  |  | 
18 | CCCCN(CCCC)C(=O)Cc1c(-c2ccc(Cl)cc2)nc2c(Cl)cc(Cl)cn12 |  |  |  |  |  | Ki [4]: 2.68 nM
19 | Cc1ccc(C(C)C)cc1NC(=O)Cn1c(-c2cc(Cl)ccc2Cl)nc2ccc(Cl)cc21 | 87 | 86 to 106 | 69 | 0 | 107 | activity at 20 min, 10 µM [7]: 82.2%; activity at 20 min, 10 µM [8]: 29.6%; activity at 20 min, 10 µM [9]: 11.9%; activity at 20 min, 10 µM [10]: 56.3%; activity at 20 min, 10 µM [12]: 15.4%
20 | Cc1ccc(C(C)C)cc1NC(=O)Cc1nc2ccccc2n1Cc1ccc(C(=O)NCCCN2CCCCC2)cc1 | 80 | 100 | 23 |  |  | 
21 | COc1ccc(OC)c(Cc2nc3ccccc3n2CC(=O)Nc2cc(C(C)(C)C)cc(C(C)(C)C)c2)c1 | 54 | 99 to 112 | 46 | 36 | 10 | activity at 20 min, 10 µM [7]: 56.3%; activity at 20 min, 10 µM [8]: 36.1%; activity at 20 min, 10 µM [9]: 43.9%; activity at 20 min, 10 µM [10]: 92.5%; IC50 [11]: 20 nM; activity at 20 min, 10 µM [12]: 43.3%
22 | O=C(Cn1c(-c2cc(Cl)ccc2Cl)nc2ccccc21)Nc1cc(Cl)cc(Cl)c1 | 91 | 107 | 0 |  |  | 
23 | CC(C)(C)c1cc(NC(=O)Cn2c(-c3ccccc3)nc3ccccc32)cc(C(C)(C)C)c1 | 86 | 71 | 4 |  |  | 
24 | O=C(NCCCN1CCCCC1)c1ccc(Cn2c(Cc3c(Cl)cccc3Cl)nc3ccccc32)cc1 | 90 | 86 to 118 | 64 | 3 | 27 | activity at 20 min, 10 µM [7]: 25.5%; activity at 20 min, 10 µM [8]: 61.1%; activity at 20 min, 10 µM [9]: 67.3%; activity at 20 min, 10 µM [10]: 68.4%; activity at 20 min, 10 µM [12]: 176%
25 | Cc1ccc(C(C)C)cc1NC(=O)Cn1c(-c2cc(Cl)ccc2Cl)nc2ccccc21 | 91 | 93 | 0 |  |  | 

From ChEMBL document CHEMBL3877298, “Discovery of benzimidazole derivatives as modulators of mitochondrial function: A potential treatment for Alzheimer's disease” (Eur J Med Chem, 2017)
